ChEMBL document CHEMBL4619820, “Development of Novel AKR1C3 Inhibitors as New Potential Treatment for Castration-Resistant Prostate Cancer” (J Med Chem, 2020)
Where a chain is given by its changes, count along the chain named. pIC50: −log10 of the molar value. Active and inactive are the calls of the source. The calls are words filed in the database; no cut-off is given here.

Key:
[1] = target: T1, Aldo-keto reductase family 1 member C3 (Homo sapiens, UniProt P42330); assay: Inhibition of recombinant AKR1C3 (unknown origin) assessed as reduction in S-tetralol-induced dehydrogenase activity by measuring NADPH level
T1 sequence (P42330 whole entry): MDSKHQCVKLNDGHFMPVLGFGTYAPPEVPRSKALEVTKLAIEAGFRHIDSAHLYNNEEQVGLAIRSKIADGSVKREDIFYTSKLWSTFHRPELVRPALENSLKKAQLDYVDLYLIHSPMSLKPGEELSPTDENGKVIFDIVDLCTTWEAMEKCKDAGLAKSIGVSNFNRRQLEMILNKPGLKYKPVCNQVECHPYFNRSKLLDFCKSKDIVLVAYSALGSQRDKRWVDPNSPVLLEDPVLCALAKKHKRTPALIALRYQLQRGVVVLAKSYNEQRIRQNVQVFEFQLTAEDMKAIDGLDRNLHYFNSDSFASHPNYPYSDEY

[2] = target: T2, Carbonyl reductase [NADPH] 1 (Homo sapiens, UniProt P16152); assay: Inhibition of CBR1 (unknown origin)
T2 sequence (P16152 whole entry): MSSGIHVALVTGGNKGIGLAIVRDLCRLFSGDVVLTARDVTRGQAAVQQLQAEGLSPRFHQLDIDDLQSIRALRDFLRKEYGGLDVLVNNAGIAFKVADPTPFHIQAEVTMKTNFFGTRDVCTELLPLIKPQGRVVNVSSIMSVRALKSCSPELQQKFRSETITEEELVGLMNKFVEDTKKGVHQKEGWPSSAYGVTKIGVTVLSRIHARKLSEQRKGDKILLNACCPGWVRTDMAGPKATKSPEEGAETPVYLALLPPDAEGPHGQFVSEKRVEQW

[3] = target: T3, Aldo-keto reductase family 1 member C1 (Homo sapiens, UniProt Q04828); assay: Inhibition of recombinant AKR1C1 (unknown origin) assessed as reduction in S-tetralol-induced dehydrogenase activity by measuring NADPH level
T3 sequence (Q04828 whole entry): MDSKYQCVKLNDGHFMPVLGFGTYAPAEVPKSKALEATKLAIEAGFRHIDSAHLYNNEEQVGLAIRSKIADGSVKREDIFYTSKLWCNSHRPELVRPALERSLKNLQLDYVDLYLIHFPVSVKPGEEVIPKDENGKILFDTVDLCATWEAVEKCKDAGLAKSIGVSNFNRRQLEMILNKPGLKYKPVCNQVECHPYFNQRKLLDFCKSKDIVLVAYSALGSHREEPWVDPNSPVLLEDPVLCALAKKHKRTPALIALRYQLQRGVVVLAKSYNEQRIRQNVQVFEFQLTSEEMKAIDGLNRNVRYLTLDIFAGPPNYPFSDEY

[4] = target: T4, Aldo-keto reductase family 1 member C2 (Homo sapiens, UniProt P52895); assay: Inhibition of recombinant AKR1C2 (unknown origin) assessed as reduction in S-tetralol-induced dehydrogenase activity by measuring NADPH level
T4 sequence (P52895 whole entry): T3 sequence (Q04828 whole entry) with T38V, R47H, L54V, C87S, V151M, R170H, Q172L

[5] = target: T5, Aldo-keto reductase family 1 member C4 (Homo sapiens, UniProt P17516); assay: Inhibition of recombinant AKR1C4 (unknown origin) assessed as reduction in S-tetralol-induced dehydrogenase activity by measuring NADPH level
T5 sequence (P17516 whole entry): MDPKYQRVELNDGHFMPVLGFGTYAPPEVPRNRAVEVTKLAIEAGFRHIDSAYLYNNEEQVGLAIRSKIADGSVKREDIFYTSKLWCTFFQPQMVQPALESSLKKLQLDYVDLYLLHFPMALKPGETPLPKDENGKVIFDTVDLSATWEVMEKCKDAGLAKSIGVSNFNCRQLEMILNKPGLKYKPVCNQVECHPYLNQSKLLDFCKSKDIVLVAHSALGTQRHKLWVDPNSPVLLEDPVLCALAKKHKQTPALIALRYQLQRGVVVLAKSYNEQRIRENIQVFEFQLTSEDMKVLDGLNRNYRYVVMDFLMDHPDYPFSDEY

Homo sapiens [6] = organism: Homo sapiens; assay: Ratio of IC50 for inhibition of recombinant AKR1C1 (unknown origin) inhibition of recombinant AKR1C3 (unknown origin)
Homo sapiens [7] = organism: Homo sapiens; assay: Ratio of IC50 for inhibition of recombinant AKR1C2 (unknown origin) inhibition of recombinant AKR1C3 (unknown origin)
Homo sapiens [8] = organism: Homo sapiens; assay: Ratio of IC50 for inhibition of recombinant AKR1C4 (unknown origin) inhibition of recombinant AKR1C3 (unknown origin)
Homo sapiens [9] = organism: Homo sapiens; assay: Ratio of IC50 for inhibition of CBR1 (unknown origin) inhibition of recombinant AKR1C3 (unknown origin)
[10] = target: T6, Androgen receptor (Homo sapiens) (UniProt P10275); assay: Agonistic activity at AR in human 22Rv1 cells assessed as effect on cell number at 1 nM by CCK8 assay; type: cell-based; conditions: CWR22R
T6 sequence (whole entry): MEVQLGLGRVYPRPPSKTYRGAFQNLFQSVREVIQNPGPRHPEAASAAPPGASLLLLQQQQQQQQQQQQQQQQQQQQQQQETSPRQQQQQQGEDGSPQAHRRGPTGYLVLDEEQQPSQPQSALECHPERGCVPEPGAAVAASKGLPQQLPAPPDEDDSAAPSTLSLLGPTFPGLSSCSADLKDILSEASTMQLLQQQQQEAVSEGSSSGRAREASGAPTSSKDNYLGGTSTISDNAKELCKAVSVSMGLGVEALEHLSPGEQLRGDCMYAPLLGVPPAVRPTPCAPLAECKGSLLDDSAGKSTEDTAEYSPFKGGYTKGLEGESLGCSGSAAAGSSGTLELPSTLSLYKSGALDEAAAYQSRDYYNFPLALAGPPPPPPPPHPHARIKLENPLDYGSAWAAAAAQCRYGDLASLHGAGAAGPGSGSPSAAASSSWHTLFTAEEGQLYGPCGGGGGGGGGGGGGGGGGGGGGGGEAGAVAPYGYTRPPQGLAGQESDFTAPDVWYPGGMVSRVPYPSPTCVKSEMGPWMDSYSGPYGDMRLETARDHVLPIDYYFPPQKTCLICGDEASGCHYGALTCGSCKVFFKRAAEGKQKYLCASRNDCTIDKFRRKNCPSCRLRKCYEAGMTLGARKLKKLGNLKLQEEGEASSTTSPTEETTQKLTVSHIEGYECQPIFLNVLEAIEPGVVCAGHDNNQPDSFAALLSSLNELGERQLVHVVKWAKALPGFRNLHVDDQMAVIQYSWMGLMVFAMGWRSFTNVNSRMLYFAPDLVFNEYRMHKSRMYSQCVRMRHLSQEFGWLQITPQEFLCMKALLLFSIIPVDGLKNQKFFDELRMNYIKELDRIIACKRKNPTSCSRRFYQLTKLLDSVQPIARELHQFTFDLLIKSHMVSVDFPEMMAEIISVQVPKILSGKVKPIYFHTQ

CWR22R [11] = assay: Inhibition of pregnenolone-induced cell proliferation of human 22Rv1 cells at 10 uM pre-incubated for 2 hrs before pregnenolone stimulation for 72 hrs by alamar blue assay; type: functional, cell-based
How it was run: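 22Rv1 cells (AKR1C3- and AR-expressing) pretreated 2 h with agents, then cultured 72 h with 20 nM pregnenolone; viable cell number given as percent of pregnenolone-free control.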

CWR22R [12] = assay: Inhibition of AR mRNA expression in human 22Rv1 cells at 10 uM pre-incubated for 2 hrs before pregnenolone stimulation for 24 hrs by RT-qPCR analysis; type: functional, cell-based
How it was run: (§1)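 22Rv1 cells pretreated 2 h with test agents, then stimulated 24 h with 20 nM pregnenolone; AR, TMPRSS2 and PSA mRNA measured by RT-qPCR, given as ratio to pregnenolone-free control.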

CWR22R [13] = assay: Inhibition of TMPRSS2 mRNA expression in human 22Rv1 cells at 10 uM pre-incubated for 2 hrs before pregnenolone stimulation for 24 hrs by RT-qPCR analysis; type: functional, cell-based; how it was run: as §1
CWR22R [14] = assay: Inhibition of PSA mRNA expression in human 22Rv1 cells at 10 uM pre-incubated for 2 hrs before pregnenolone stimulation for 24 hrs by RT-qPCR analysis; type: functional, cell-based; how it was run: as §1
PC-3 [15] = assay: Inhibition of cell proliferation of human PC3 cells over-expressing AKR1C3 at 1 uM incubated for 72 hrs by alamar blue assay; type: functional, cell-based
CWR22R [16] = assay: Induction of apoptosis in human 22Rv1 cells pre-incubated for 2 hrs before addition of pregnenolone for 24 hrs; type: functional, cell-based
CWR22R [17] = assay: Induction of ROS generation in human 22Rv1 cells at 10 uM by DCFH-DA dye based flow cytometric analysis; type: functional, cell-based
How it was run: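 22Rv1 cells exposed 3 h to 10 μM inhibitor and/or abiraterone, or 50 μM enzalutamide; intracellular ROS by flow cytometry as DCF-positive cells, percent of vehicle control.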

PC-3 [18] = conditions: Homo sapiens, at 10 µM

Cc1ccccc1NC(=O)c1cc2cccc(O)c2oc1=N
pIC50 [1]: 7.28

N=c1oc2c(O)cccc2cc1C(=O)Nc1ccc(C(F)(F)F)cc1C(F)(F)F
pIC50 [1]: 7.24

N=c1oc2c(O)cccc2cc1C(=O)Nc1ccccc1Cl
pIC50 [2]: 7.47
pIC50 [1]: 7.25
pIC50 [3]: < 5.00
pIC50 [4]: < 5.00
pIC50 [5]: < 5.00
Ratio IC50 (Homo sapiens [6]): > 180
Ratio IC50 (Homo sapiens [7]): > 180
Ratio IC50 (Homo sapiens [8]): > 180
Ratio IC50 (Homo sapiens [9]): 0.6
Activity [10]: inactive

N=c1oc2c(O)cccc2cc1C(=O)Nc1cccc(Cl)c1
pIC50 [2]: 6.92
pIC50 [1]: 7.34
pIC50 [3]: < 5.00
pIC50 [4]: < 5.00
pIC50 [5]: < 5.00
Ratio IC50 (Homo sapiens [6]): > 220
Ratio IC50 (Homo sapiens [7]): > 220
Ratio IC50 (Homo sapiens [8]): > 220
Ratio IC50 (Homo sapiens [9]): 3
Activity [10]: inactive

N=c1oc2cccc(O)c2cc1C(=O)Nc1ccc(F)cc1
pIC50 [1]: 6.43

N=c1oc2c(O)cccc2cc1C(=O)Nc1ccc(C(F)(F)F)cc1
pIC50 [1]: 7.62

N=c1oc2c(O)cccc2cc1C(=O)Nc1cc(F)c(F)c(F)c1
pIC50 [1]: 7.33
Activity [10]: inactive

Cc1cccc(NC(=O)c2cc3cccc(O)c3oc2=N)c1
pIC50 [1]: 7.26

CC(C)C(=O)Nc1ccc([N+](=O)[O-])c(C(F)(F)F)c1
inhibition (CWR22R [11]): Active
inhibition (CWR22R [12]): Active
inhibition (CWR22R [13]): Active
inhibition (CWR22R [14]): Active

N=c1oc2c(O)cccc2cc1C(=O)Nc1cccc(C(F)(F)F)c1
pIC50 [1]: 7.30

COc1cccc2cc(C(=O)Nc3ccc(F)cc3)c(=N)oc12
pIC50 [1]: < 5.00

N=c1oc2c(O)cccc2cc1C(=O)Nc1ccccc1C(F)(F)F
pIC50 [2]: 7.12
pIC50 [1]: 7.70
pIC50 [3]: < 5.00
pIC50 [4]: < 5.00
pIC50 [5]: < 5.00
Ratio IC50 (Homo sapiens [6]): > 500
Ratio IC50 (Homo sapiens [7]): > 500
Ratio IC50 (Homo sapiens [8]): > 500
Ratio IC50 (Homo sapiens [9]): 4

N=c1oc2cc(O)ccc2cc1C(=O)Nc1ccc(F)cc1
pIC50 [1]: < 5.00

N=c1oc2ccc(O)cc2cc1C(=O)Nc1ccc(F)cc1
pIC50 [1]: < 5.00

N=c1oc2c(O)cccc2cc1C(=O)Nc1ccc(Cl)cc1
pIC50 [1]: 7.28
Activity [10]: inactive

COC[C@H]1OC(=O)c2coc3c2[C@@]1(C)C1=C(C3=O)[C@@H]2CCC(=O)[C@@]2(C)C[C@H]1OC(C)=O
inhibition (PC-3 [15]): Active

N=c1oc2c(O)cccc2cc1C(=O)Nc1cccc(O)c1
pIC50 [1]: 7.22
Activity [10]: inactive

C[C@]12CC[C@H](O)CC1=CC[C@@H]1[C@@H]2CC[C@]2(C)C(c3cccnc3)=CC[C@@H]12
inhibition (CWR22R [11]): Active
inhibition (CWR22R [12]): Active
inhibition (CWR22R [13]): Active
inhibition (CWR22R [14]): Active
Activity (CWR22R [16]): Active
Activity (CWR22R [17]): Active

N=c1oc2c(O)cccc2cc1C(=O)Nc1ccccc1
pIC50 [1]: 7.44
Activity [10]: inactive

CC(C)c1cccc(NC(=O)c2cc3cccc(O)c3oc2=N)c1
pIC50 [1]: 7.33

N=c1oc2c(O)cccc2cc1C(=O)Nc1ccc(F)c(F)c1
pIC50 [1]: 6.66
Activity [10]: inactive

CCc1ccc(NC(=O)c2cc3cccc(O)c3oc2=N)cc1
pIC50 [1]: 7.35
Activity [10]: inactive

N=c1oc2c(O)cccc2cc1C(=O)Nc1cccc(F)c1
pIC50 [2]: 6.43
pIC50 [1]: 7.54
pIC50 [3]: < 5.00
pIC50 [4]: < 5.00
pIC50 [5]: < 5.00
Ratio IC50 (Homo sapiens [6]): > 340
Ratio IC50 (Homo sapiens [7]): > 340
Ratio IC50 (Homo sapiens [8]): > 340
Ratio IC50 (Homo sapiens [9]): 13
Activity [10]: inactive

CC(C)c1ccccc1NC(=O)c1cc2cccc(O)c2oc1=N
pIC50 [1]: 7.52

N=c1oc2c(O)cccc2cc1C(=O)Nc1ccccc1F
pIC50 [1]: 7.19
Activity [10]: inactive

N=c1oc2c(O)cccc2cc1C(=O)Nc1ccccc1O
pIC50 [1]: < 5.00
Activity [10]: inactive

N=c1oc2c(O)cccc2cc1C(=O)Nc1ccc(O)cc1
pIC50 [1]: < 5.00
Activity [10]: inactive

CCc1ccccc1NC(=O)c1cc2cccc(O)c2oc1=N
pIC50 [1]: 7.68
Activity [10]: inactive

N#CC(=C(/N)Sc1ccccc1N)/C(C#N)=C(\N)Sc1ccccc1N
inhibition (PC-3 [18]): inactive
